One data set relates to dengue virus type 2. In words: Antiviral activity against Dengue virus serotype 2 K0049 infected in Vero cells assessed as inhibition of viral replication pretreated for 2 hrs followed by replacement with fresh medium containing compound and measured after 48 hrs by MTT assay. The format is functional, organism-based. An outline of the steps: (§1)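 Monolayers of 2 × 10^4 cells/well in DMEM with 2% FBS. Infected at 0.1 MOI together with compound for 2h. Wells washed with PBS, then fresh medium with compound added in duplicate and incubated 48h at 37 °C. Supernatant titred by end-point dilution: half-log dilutions on Vero monolayers in quadruplicate for 5–7 days, CPE by microscope then MTT. TCID50 compared with untreated; EC50 from dose-response fit of ≥2 independent experiments.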

For data set [1], the system named is Zika virus. Nature of the data set: Antiviral activity against ZIKV FLR infected in Vero cells assessed as reduction in number of viral RNA copies by qRT-PCR analysis. The data set is classed as functional, organism-based. Conditions: dose 0.3-10 µM. An outline of the steps: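 Viral RNA measured in cell supernatant after compound treatment. Copies/mL calculated from a standard curve.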

For data set [2], the system named is Zika virus. In words: Antiviral activity against ZIKV FLR infected in human U87 cells assessed as inhibition of viral replication pretreated with compounds for 2 hrs followed by replacement with fresh medium containing compound and measured after 48 hrs by MTT assay. The format is functional, organism-based. Conditions: U-87 MG. The method, boiled down:
as §1

A further data set concerns U-87 MG. Nature of the data set: Cytotoxicity against human U87 cells assessed as reduction in cell viability. The data set is classed as toxicity, cell-based. Conditions: u-87mg atcc.
The subject of data set [3] is Zika virus. In words: Antiviral activity against ZIKV FLR infected in Vero cells assessed as inhibition of viral replication by measuring reduction in cytopathic effect at 1 uM preincubated with compounds for 2 hrs followed by replacement with fresh media containing compounds and measured after 48 hrs by MTT assay relative to control. The data set is classed as functional. Conditions: time 50 hrs. The method, boiled down: as §1
For orientation: Cytopathic effects are the visible damage that an infection or toxin causes in cultured cells.

Data set [4] deals with Zika virus. In words: Antiviral activity against ZIKV FLR infected in Vero cells assessed as inhibition of viral replication by measuring reduction in cytopathic effect preincubated with compounds for 2 hrs followed by replacement with fresh media containing compounds and measured after 48 hrs by MTT assay. The format is functional, organism-based. An outline of the steps: as §1

Data set [5] concerns Zika virus. Nature of the data set: Antiviral activity against ZIKV FLR infected in Vero cells assessed as inhibition of viral replication by measuring reduction in cytopathic effect at 10 uM preincubated with compounds for 2 hrs followed by replacement with fresh media containing compounds and measured after 48 hrs by MTT assay relative to control. The format is functional. The note with it: time 50 hrs. The method, boiled down:
as §1

The test system of data set [6] is Zika virus. Nature of the data set: Antiviral activity against ZIKV FLR infected in mosquito C6/36 cells assessed as inhibition of viral replication pretreated with compounds for 2 hrs followed by replacement with fresh medium containing compound and measured after 48 hrs bt MTT assay. The data set is classed as functional, organism-based. The method, boiled down: as §1
For orientation: Tetrazolium dyes change colour on reduction, which living cells bring about.

Data set [7] relates to Zika virus. In words: Antiviral activity against ZIKV FLR infected in Vero cells assessed as inhibition of viral replication by measuring log reduction in cytopathic effect at 10 uM preincubated with compounds for 2 hrs followed by replacement with fresh media containing compounds and measured after 48 hrs by MTT assay. The data set is classed as functional. Conditions: time 50 hrs. The method, boiled down: as §1

For data set [8], the system named is Zika virus. Nature of the data set: Antiviral activity against ZIKV FLR infected in Vero cells assessed as inhibition of viral replication by measuring log reduction in cytopathic effect at 1 uM preincubated with compounds for 2 hrs followed by replacement with fresh media containing compounds and measured after 48 hrs by MTT assay. The format is functional. Conditions: time 50 hrs. An outline of the steps:
as §1

For data set [9], the system named is Zika virus. In words: Antiviral activity against ZIKV FLR infected in Vero cells assessed as inhibition of viral replication by measuring reduction in cytopathic effect at 1 uM preincubated with compounds for 2 hrs followed by replacement with fresh media containing compounds and further incubated for 48 hrs in presence of 1 mM GSH by MTT assay. The format is functional, organism-based. Conditions: time 50.0 hrs. The method, boiled down: as §1

In data set [10] the test system is Zika virus. In words: Antiviral activity against ZIKV FLR infected in human U87 cells assessed as inhibition of viral replication at 1 uM pretreated with compounds for 2 hrs followed by replacement with fresh medium containing compound and measured after 48 hrs by MTT assay relative to control. Conditions: U-87 MG, time 50 hrs. The data set is classed as functional. The method, boiled down:
as §1

In data set [11] the test system is Zika virus. In words: Antiviral activity against ZIKV FLR infected in human U87 cells assessed as inhibition of viral replication at 3 uM pretreated with compounds for 2 hrs followed by replacement with fresh medium containing compound and measured after 48 hrs by MTT assay relative to control. The format is functional. The note with it: U-87 MG, time 50 hrs. An outline of the steps:
as §1

In data set [12] the test system is Zika virus. In words: Antiviral activity against ZIKV HN16 infected in Vero cells assessed as inhibition of viral replication by measuring reduction in cytopathic effect preincubated with compounds for 2 hrs followed by replacement with fresh media containing compounds and measured after 48 hrs by MTT assay. The format is functional, organism-based. The method, boiled down: as §1

Data set [13] has as its system Zika virus. Nature of the data set: Antiviral activity against ZIKV FLR infected in Vero cells assessed as reduction in NS3 viral protein level at 1 to 3 uM incubated for 48 hrs by Western blot analysis. Conditions: dose 1-3 µM. The data set is classed as functional, organism-based. An outline of the steps:
(§2)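 8 × 10^5 Vero cells infected at MOI 0.1 for 2h. Virus removed and cells cultured 48h in fresh medium with 2% FBS plus compound. Cells lysed in ice-cold RIPA buffer and equal total protein separated by SDS-PAGE, then transferred to PVDF. Probed with antibodies to ZIKV NS3, capsid and NS5, with β-actin as loading reference.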
On the technique in general: Immunoblotting shows a protein as a band on a membrane.

In data set [14] the test system is Zika virus. Nature of the data set: Antiviral activity against ZIKV FLR infected in human U87 cells assessed as inhibition of viral replication at 0.3 uM pretreated with compounds for 2 hrs followed by replacement with fresh medium containing compound and measured after 48 hrs by MTT assay relative to control. The data set is classed as functional. Conditions: U-87 MG, time 50 hrs. An outline of the steps: as §1

The subject of data set [15] is Zika virus. In words: Antiviral activity against ZIKV FLR infected in Vero cells assessed as reduction in NS5 viral protein level at 1 to 3 uM incubated for 48 hrs by Western blot analysis. The data set is classed as functional, organism-based. Conditions: dose 1-3 µM. The method, boiled down:
as §2

The test system of data set [16] is Zika virus. Nature of the data set: Antiviral activity against ZIKV FLR infected in Vero cells assessed as reduction in capsid protein level at 1 to 3 uM incubated for 48 hrs by Western blot analysis. The note with it: dose 1-3 µM. The data set is classed as functional, organism-based. The method, boiled down:
as §2

The test system of a further data set is dengue virus type 3. In words: Antiviral activity against Dengue virus serotype 3 7431 infected in Vero cells assessed as inhibition of viral replication pretreated for 2 hrs followed by replacement with fresh medium containing compound and measured after 48 hrs by MTT assay. The format is functional, organism-based. The note with it: Dengue virus, 7431, Vero. An outline of the steps: as §1

Data set [17] deals with Zika virus. In words: Antiviral activity against ZIKV […] infected in Vero cells assessed as reduction in viral titer at 1 uM preinoculated virus for 2 hrs with cells followed by washout of unattached viruses and further incubated with compound for 46 hrs starting from 2 hrs post washout by MTT assay relative to control. The data set is classed as functional. Also noted: scale not given: the % may be the effect or the level left. The method, boiled down:
(§3)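 Cells inoculated with 0.1 MOI virus for 2h, then unattached virus removed by PBS wash. Compound at 1 μM added either right after washout (0h-posttreatment) or 2h after washout (2h-posttreatment). Incubated to 48h at 37 °C, then supernatant TCID50 determined by end-point dilution with CPE/MTT read-out in quadruplicate on Vero cells, relative to untreated.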

Data set [18] relates to Zika virus. In words: Antiviral activity against ZIKV FLR infected in Vero cells assessed as inhibition of viral replication by measuring reduction in cytopathic effect at >=3 uM preincubated with compounds for 2 hrs followed by replacement with fresh media containing compounds and measured after 48 hrs by MTT assay relative to control. The data set is classed as functional. Further details: scale not given: the % may be the effect or the level left. Conditions: time 50 hrs. The method, boiled down:
as §1

Data set [19] deals with Zika virus. Nature of the data set: Antiviral activity against ZIKV FLR infected in Vero cells assessed as inhibition of viral replication by measuring reduction in cytopathic effect at 0.3 uM preincubated with compounds for 2 hrs followed by replacement with fresh media containing compounds and measured after 48 hrs by MTT assay relative to control. The data set is classed as functional. Further details: scale not given: the % may be the effect or the level left. Conditions: time 50 hrs. The method, boiled down: as §1

Data set [20] concerns Zika virus. Nature of the data set: Antiviral activity against ZIKV FLR infected in human U87 cells assessed as inhibition of viral replication at 10 uM pretreated with compounds for 2 hrs followed by replacement with fresh medium containing compound and measured after 48 hrs by MTT assay relative to control. Conditions: U-87 MG, time 50 hrs. The data set is classed as functional. The method, boiled down:
as §1

Data set [21] concerns Zika virus. Nature of the data set: Antiviral activity against ZIKV FLR infected in Vero cells assessed as reduction in viral titer at 1 uM preinoculated virus for 2 hrs with cells followed by washout of unattached viruses and further incubated with compound for 48 hrs by MTT assay relative to control. The data set is classed as functional. Further details: scale not given: the % may be the effect or the level left. The method, boiled down: as §3

Activity calls are given as the source filed them. No cut-off for these calls is given here. Bounds are passed on as bounds.

The values that follow come from ChEMBL document CHEMBL5360632, “Quinazolinone Compounds Have Potent Antiviral Activity against Zika and Dengue Virus” (J Med Chem, 2023).

A word on the EC50: it is the midpoint of the concentration-response curve. Usually CC50 stands for the concentration at which the toxic effect on the cells reaches its halfway point. Broadly, the inhibition is the drop in the measured response relative to a control, in per cent.

Regarding `COc1cccc(/C=C/c2nc3ccc(N4CCCCC4)cc3c(=O)n2-c2cccc(C(C)(C)C)c2)n1`, the concentration giving a half-maximal response (EC50) in the data set on dengue virus type 2 turned out to be 0.16 µM; in the data set with Zika virus [2], 0.82 µM; in the data set with Zika virus [4] it was 0.9 µM; with Zika virus [6], 0.75 µM. Further, the Activity result with Zika virus [1] was “Dose-Dependent Effect”. In the data set with U-87 MG, the half-maximal cytotoxic concentration (CC50) was over 20 µM. Further, in the data set with Zika virus [3], the inhibition at 1 µM is 90%. In addition, the inhibition at 10 µM in the data set with Zika virus [5] worked out at 99.9%.
As to `COc1cccc(-n2c(/C=C/c3cccc(OC)n3)nc3ccc(N4CCCCC4)cc3c2=O)c1`, the EC50 was found to be 0.56 µM in the data set with dengue virus type 2, 0.69 µM in the data set with Zika virus [2], 0.21 µM with Zika virus [4] and 0.77 µM in the data set with Zika virus [6]. For the same compound, the CC50 in the data set on U-87 MG is over 20 µM. For the same compound, the inhibition at 1 µM in the data set on Zika virus [3] worked out at 90%. Moreover, the inhibition at 10 µM in the data set on Zika virus [5] amounted to 99.9%.
As for `CCN(CC)c1ccc2nc(/C=C/c3cccc(OC)n3)n(-c3cccc(C(C)(C)C)c3)c(=O)c2c1`, the “log(activity)” value with Zika virus [7] was found to be 3; in the data set with Zika virus [8], 0.5. Also, the inhibition at 1 µM with Zika virus [3] was 68.4%. Moreover, the inhibition at 10 µM in the data set with Zika virus [5] was determined as 99.9%.
As for `COc1cccc(/C=C/c2nc3ccc(N4CCOCC4)cc3c(=O)n2-c2cccc(C(C)(C)C)c2)n1`, the concentration giving a half-maximal response (EC50) stood at 0.21 µM in the data set on dengue virus type 2; 0.1 µM in the data set with Zika virus [2]; 0.086 µM in the data set with Zika virus [12]; 0.12 µM in the data set on dengue virus type 3; 0.18 µM with Zika virus [4]; 0.23 µM in the data set on Zika virus [6]. The Activity result is “Dose-Dependent Effect” in the data set with Zika virus [1]; 68% in the data set with Zika virus [17]; over 99.9% in the data set on Zika virus [18]; 68% in the data set on Zika virus [19]; 68% in the data set on Zika virus [21]. The outcome in the data set with Zika virus [9], with Zika virus [13], with Zika virus [15] and in the data set on Zika virus [16] was Active. Further, the cytotoxic concentration (CC50) in the data set with U-87 MG is over 20 µM. Further, the inhibition at 1 µM worked out at 97% in the data set with Zika virus [10] and 90% in the data set with Zika virus [3]. The inhibition at 3 µM in the data set on Zika virus [11] came out at 99%. For the same compound, the inhibition at 0.3 µM in the data set on Zika virus [14] worked out at 90%. Further, the inhibition at 10 µM in the data set with Zika virus [5] is 99.9%; in the data set on Zika virus [20], over 99.9%.
